Data on 15 compounds can be found in PMC3793218 (Scientific Reports, 2013).

SMILES strings stand for the structures.

Data set [1] has as its target T1, human UGT1A1 (Homo sapiens, UniProt P22309).
T1 sequence (P22309 26-533): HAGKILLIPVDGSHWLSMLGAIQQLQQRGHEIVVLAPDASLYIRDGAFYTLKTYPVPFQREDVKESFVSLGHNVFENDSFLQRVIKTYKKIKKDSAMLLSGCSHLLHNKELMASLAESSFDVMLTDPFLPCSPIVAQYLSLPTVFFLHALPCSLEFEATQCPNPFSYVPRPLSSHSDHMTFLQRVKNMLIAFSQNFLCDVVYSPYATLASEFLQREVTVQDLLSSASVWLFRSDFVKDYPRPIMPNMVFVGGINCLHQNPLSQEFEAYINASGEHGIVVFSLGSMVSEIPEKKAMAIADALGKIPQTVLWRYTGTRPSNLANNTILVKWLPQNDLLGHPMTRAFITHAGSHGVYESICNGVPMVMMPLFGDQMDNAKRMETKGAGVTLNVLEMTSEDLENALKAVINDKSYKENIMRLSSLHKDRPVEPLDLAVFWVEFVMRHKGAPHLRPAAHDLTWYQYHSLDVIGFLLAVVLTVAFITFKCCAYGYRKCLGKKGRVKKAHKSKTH
Description: Inhibition of estradiol 3-O-glucuronidation in the UGT1A1 recombinant system. The format is biochemical. To be noted: for Inhibition of UGT1A1 activity: UGT1A1 recombinant system, 50 μM fatty acid; for Inhibitory pattern against estradiol 3-O-glucuronidation: Recombinant UGT1A1, Dixon plot. Put shortly: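 Recombinant UGT1A1 Supersomes (0.25 mg/ml) were used in 50 mM Tris-HCl pH 7.4, 10 mM MgCl2, 25 μg/ml alamethicin and 2 mM UDPGA, with test fatty acid at 1–50 μM, 3-min preincubation, and 30 min at 37°C. For IC50, estradiol was 10 μM, runs were duplicate, and values came from linear regression. For Ki, estradiol was 5, 10 or 20 μM with Dixon plot. Product measured by HPLC-fluorescence against authentic standard.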

For data set [2], the system named is UGT1A1. The experiment in a line: Inhibition of estradiol 3-O-glucuronidation in human small intestine microsomes. The format is biochemical. Particulars: human, human small intestine microsomes; for activity at 30 min, 50 μM: pH 7.4, probe estradiol (10 μM; estradiol 3-O-glucuronide formation). The method in brief: (§1)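 Microsomes from human liver or small intestine (0.25 mg/ml) were incubated with 50 mM Tris-HCl pH 7.4, 10 mM MgCl2, 25 μg/ml alamethicin, 2 mM UDPGA, estradiol at 5, 10 or 20 μM, and test fatty acid at 1–50 μM. After 3-min preincubation at 37°C, UDPGA was added to start; 30 min at 37°C; cold methanol stop. Glucuronide measured by HPLC-fluorescence (ex 280/em 310 nm); Dixon plot gave inhibition type and Ki.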

For data set [3], the system named is UGT1A1 activity in human small intestine microsomes. The description is as above. To be noted: Human small intestine microsomes; Dixon plot. The format is biochemical. Put shortly:
as §1

For data set [4], the system named is hUGT1 mice. The format is in vivo. Particulars: neonatal hUGT1 mice; oral 10 mg/kg at 12 days after birth; 48 hours after treatment; control increase 2.3 ± 3.2 mg/dL.
Data set [5] addresses T2, UGT1A1 activity in human liver microsomes (Homo sapiens, UniProt P22309).
T2 sequence (P22309 26-533): T1 sequence (P22309 26-533)
The experiment in a line: Inhibition of estradiol 3-O-glucuronidation in human liver microsomes. The format is biochemical. Particulars: for Inhibitory pattern against estradiol 3-O-glucuronidation: Human liver microsomes, Dixon plot. The method in brief:
as §1

Data set [6] deals with bilirubin clearance by UGT1A1. The experiment in a line: Estimated ratio of intrinsic clearance. Particulars: Equation 4; DHA concentration in human breast milk around 60 μM.
The target of data set [7] is T1, human UGT1A1. Particulars: read-out: Km value of bilirubin glucuronidation; cited from earlier work.

In the case of `CCCCCCCCCCCCCCCCCCCCCCCC(=O)O` [lignoceric acid], the “Inhibition of UGT1A1 activity” value in data set [1] was “not inhibited at all”.

In the case of `CCCCCCCCCCCCCCCCCCCCCC(=O)O` [behenic acid], in data set [1], the concentration for half-maximal inhibition (IC50) (in general, the point on the concentration scale where inhibition reaches its midpoint) was over 50 µM and the “Inhibition of UGT1A1 activity” value is “not inhibited at all”.

For the compound `CC/C=C\C/C=C\C/C=C\C/C=C\C/C=C\CCCC(=O)O` [EPA, eicosapentaenoic acid], the concentration for half-maximal inhibition (IC50) in data set [1] turned out to be 19.9 µM.

Consider `CCCCCCCCCCCCCCCCCC(=O)O` [stearic acid], for which, in data set [1], the IC50 was over 50 µM.

As for `CCCCC/C=C\C/C=C\C/C=C\C/C=C\CCCC(=O)O` [Arachidonic acid], the half-maximal inhibitory concentration (IC50) in data set [1] worked out at 22.7 µM.

For the compound `CC/C=C\C/C=C\C/C=C\C/C=C\C/C=C\C/C=C\CCC(=O)O` [DHA, docosahexaenoic acid], in data set [1], the concentration for half-maximal inhibition (IC50) worked out at 11.6 µM; the Ki – broadly, the dissociation constant of the complex between target and ligand, obtained from inhibition or displacement – turned out to be 1.8 µM; the “Inhibitory pattern against estradiol 3-O-glucuronidation” value (“Inhibitory pattern” for short) is on record as “non-competitive”. In data set [2] (pH 7.4), this compound returned a Ki at 30 min of 5.2 µM. In data set [3], the “Inhibitory pattern” value was “non-competitive”. In addition, in data set [4], the “Increase of serum bilirubin levels from 12 days to 14 days after birth” value was 6.6 mg/dL. In data set [5], the Ki stood at 4.3 µM and the “Inhibitory pattern” value is recorded as “non-competitive”. In data set [6], the “R value (ratio of intrinsic clearance in presence and absence of inhibitor)” value is on record as 0.08.

Consider `CCCCCCCC/C=C\CCCCCCCC(=O)O` [Oleic acid], for which, in data set [1], the concentration for half-maximal inhibition (IC50) amounted to 31.6 µM, the Ki was 23.4 µM and the “Inhibitory pattern” value is given as “non-competitively”. The compound also showed an activity at 30 min, 50 μM in data set [2] of over 80%. In addition, in data set [5], the affinity corresponds to a Ki of 29.3 µM and the “Inhibitory pattern” value is “non-competitively”.

`CCCCCC/C=C\CCCCCCCC(=O)O` [Palmitoleic acid]: the half-inhibitory concentration (IC50) in data set [1] was 37.1 µM.

For the compound `CCCCCCCCCCCCCCCCCCCC(=O)O` [arachidic acid], in data set [1], the IC50 is over 50 µM and the “Inhibition of UGT1A1 activity” value was “not inhibited at all”.

Turning to `C=CC1=C(C)/C(=C/c2[nH]c(Cc3[nH]c(/C=C4\NC(=O)C(C)=C4C=C)c(C)c3CCC(=O)O)c(CCC(=O)O)c2C)NC1=O` [bilirubin], the Michaelis constant (Km) – broadly, the substrate concentration at which the rate is half of its maximum – in data set [7] was about 2 µM.

On to `CCCCCCCCCCCC(=O)O` [lauric acid], for which the “Inhibition of UGT1A1 activity” value in data set [1] is “not inhibited at all”.

`CCCCC/C=C\C/C=C\CCCCCCCC(=O)O` [Linoleic acid]: in data set [1], the half-maximal inhibitory concentration (IC50) amounted to 33.1 µM, the Ki turned out to be 22.1 µM and the “Inhibitory pattern” value is given as “non-competitively”. Moreover, the activity at 30 min, 50 μM in data set [2] is over 80%. In addition, in data set [5], the Ki came to 24 µM and the “Inhibitory pattern” value is “non-competitively”.

As to `CCCCCCCCCCCCCC(=O)O` [myristic acid], in data set [1], the IC50 was over 50 µM and the “Inhibition of UGT1A1 activity” value is on record as “not inhibited at all”.

Take `CCCCCCCCCCCCCCCC(=O)O` [palmitic acid]: in data set [1], the concentration for half-maximal inhibition (IC50) was over 50 µM and the “Inhibition of UGT1A1 activity” value was “not inhibited at all”.

On to `CCCCCCCCCC(=O)O` [decanoic acid], for which the concentration for half-maximal inhibition (IC50) in data set [1] is over 50 µM.
